# From PubChem BioAssay
# KCNQ1 pot – potentiators or activators of human KCNQ1 potassium channel. P51787. B-score at 10 µM. 0.35% of 310,000 active. CHO-K1 KCNQ1, thallium flux FluxOR fluorescence; hits give high values;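 active means fluorescence ratio B-score, a plate-corrected score, at least three library SD, with initial intensity B-score within 5 SD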
#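 System: CHO-K1 cells stably expressing KCNQ1 / Medium: assay buffer for compound exposure, DMSO matched across wells / Reagent: thallium- and potassium-containing depolarizing buffer / Compound: one concentration, matched DMSO / Incubation: 20 min compound pretreatment at room temperature / Measured by: kinetic FluxOR fluorescence, 10 s baseline plus 110 s post-stimulus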
# hERG protect – compounds protecting human hERG from proarrhythmic drug block; CHO-hERG, FluxOR thallium flux, dofetilide IC70 present; Q12809; AID 1511; 0.51% of 310,000 active; activation (rescue from dofetilide block), less the hit threshold, % at 10 µM;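 active means activation above the mean of controls blocked by dofetilide plus 5 SD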;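 further: thallium influx through hERG after potassium depolarization seen as dye fluorescence rise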
# KCNK9 block – blocks the human KCNK9 two-pore domain potassium channel. HEK293 KCNK9, FluxOR thallium flux fluorescence; hits give low values. B-score at 10 µM. 1.2% of 310,000 active. AID 488922;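 active means ratio B-score over 3 SD below the library mean, with starting fluorescence within 5 SD of its mean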;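 further: negative B-score means less thallium flux so channel inhibition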
# KCNQ1 block – inhibitors of human KCNQ1 potassium channel; 1.3% of 310,000 active; B-score at 10 µM; CHO-K1 KCNQ1, FluxOR thallium flux fluorescence; hits give high values; AID 2642;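 active means compounds whose thallium flux B-score, printed positive for inhibition, exceeds three library SD while starting fluorescence stays within three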;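 further: channel opened by potassium depolarization with thallium stimulus after 20 min compound exposure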
# KCNK3 block – human KCNK3 channel inhibition, primary screen; 0.84% of 340,000 active; B-score at 10 µM; O14649; CHO-KCNK3 thallium flux, FluxOR fluorescence; hits give low values;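 active means B-score under library mean minus 4 SD, starting fluorescence ratio at most library mean plus 5 SD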;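 further: more negative B-score means stronger inhibition of thallium flux through KCNK3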
# Target sequence (O14649 whole entry, looked up): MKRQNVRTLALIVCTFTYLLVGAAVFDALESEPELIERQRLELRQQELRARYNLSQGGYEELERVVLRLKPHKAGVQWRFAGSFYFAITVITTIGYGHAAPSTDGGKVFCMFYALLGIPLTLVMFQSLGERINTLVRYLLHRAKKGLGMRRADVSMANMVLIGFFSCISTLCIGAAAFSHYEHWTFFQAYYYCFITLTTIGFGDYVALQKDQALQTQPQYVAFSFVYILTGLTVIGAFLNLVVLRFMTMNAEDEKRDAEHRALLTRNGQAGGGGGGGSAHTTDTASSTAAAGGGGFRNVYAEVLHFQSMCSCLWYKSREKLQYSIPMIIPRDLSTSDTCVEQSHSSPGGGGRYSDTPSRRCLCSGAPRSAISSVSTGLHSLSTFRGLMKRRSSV
# Kir21 inh – inhibitors of mouse Kir2.1 inward-rectifier potassium channel. AID 1672. HEK293-Kir2.1, FluxOR thallium flux fluorescence; hits give low values. P35561. B-score at 10 µM. 0.85% of 310,000 active;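 active means fluorescence ratio B-score at or below minus 3 SD of library scores, with starting-brightness B-score within 2 SD, cut at about -4.2 in these data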;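 further: channel flux triggered by added potassium and thallium sulfate stimulus; B-score of peak minus minimum fluorescence over baseline after thallium stimulus; more negative B-score means stronger Kir2.1 block with less thallium influx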
# KCNK3 inh conf – confirmation of human KCNK3 two-pore domain potassium channel inhibitors. shares compounds with KCNK3 block. CHO-KCNK3 thallium flux, FluxOR fluorescence; 0% buffer, 100% carvedilol maximal block. ratio percent of control, % at 10 µM. 99% of 2,400 active. AID 651638;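 active means ratio percent of control, averaged over triplicates, above buffer control mean plus 5 SD, cut at about 64% in these data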;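 further: ratio is the fluorescence rise from min to max over baseline after thallium stimulus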
# KCNK3 uninduced – counter-screen for KCNK3 inhibitors: effect in non-induced cells; thallium flux ratio (lower = more inhibition) at 10 µM; AID 651747; non-induced KCNK3 parental cells, FluxOR thallium flux; hits give low values; shares compounds with KCNK3 block; 40% of 2,400 active;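 active means thallium flux ratio, averaged over three wells, more than 5 SD below the buffer control mean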;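 further: host cells are CHO cells without KCNK3 induction; ratio is peak minus trough fluorescence over baseline then normalized to buffer controls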
# * marks the source's active call; other numbers are inactive results; i = inactive; . = no result given. Hits are enriched below; roughly 3.7% of the tested compounds scored in any of these assays.
SMILES,KCNQ1 pot,hERG protect,KCNK9 block,KCNQ1 block,KCNK3 block,Kir21 inh,KCNK3 inh conf,KCNK3 uninduced
C#CCn1cc(/C=C2\NC(=O)NC2=O)c2ccccc21,i,-4.0,i,i,i,0.3,.,.
CCCCCn1c(N)c(-c2nc3ccccc3s2)c2c([N+](=O)[O-])nn(C)c(=O)c21,i,-42.9,i,11*,-11.3*,-0.01,101.7*,0.147*
Cc1ccc(NC(=O)c2nc(S(=O)(=O)Cc3ccccc3)ncc2Cl)cc1,i,-18.0,i,i,i,-0.11,.,.
O=C(Nc1ccc(S(=O)(=O)Nc2cnc3ccccc3n2)cc1)c1ccc(Cl)cc1Cl,i,-4.2,i,i,i,1.33,.,.
COc1ccccc1OCCCCN1CCN(c2ccccc2OC)CC1,i,-2.7,i,i,i,0.78,.,.
COc1cccc(C(=O)Nc2ccc3c(c2)C(=O)NC3=O)c1,i,-8.8,i,i,i,-1.07,.,.
O=C(Nc1cccc(O)c1)c1cccc(NC(=O)c2cccs2)c1,i,-24.9,-7.99*,i,-12.6*,-0.45,110.0*,i
CC(C)C(=O)NCCc1nc(-c2ccc(Cl)cc2)no1,i,-2.2,i,i,i,2.32,.,.
COC(=O)C(Cc1csc2ccc(Cl)cc12)NC(=O)c1ccc(Cl)cc1 (stereo not drawn),i,4.0,i,i,-10.4*,-0.6,140.3*,0.145*
N#C/C(=C\c1c(N2CCN(Cc3ccccc3)CC2)nc2ccccn2c1=O)S(=O)(=O)c1ccccc1,i,-9.9,i,i,-8.96*,-0.17,103.0*,i
COc1ccc(C(NCC(=O)NC(C)c2ccc(Cl)cc2)c2ccccc2)cc1 (stereo not drawn),i,-1.2,i,i,-9.49*,0.01,126.0*,0.118*
COc1cccc(C(NC(C)=O)c2ccc3cccnc3c2O)c1 (stereo not drawn),i,0.5,i,i,i,2.97,.,.
CCC(=O)Nc1ccccc1C(=O)OCc1ccc(C(=O)c2ccccc2)cc1,i,-13.9,i,i,-9.26*,1.53,98.3*,i
COc1ccc(-c2cc3c(=O)n(CC(=O)N4CCCC4)ncn3n2)cc1,i,-9.3,i,i,i,3.5,.,.
Cc1ccc2c(C)c(C(=O)N3CCN(c4ncccn4)CC3)oc2c1C,i,-2.8,-6.73*,i,-9.12*,2.16,69.3*,i
CC(=O)Nc1ccccc1OCCOc1ccc(Br)cc1,i,-2.9,i,i,-11.6*,1.86,99.3*,i
COC(=O)c1cc(NC(=O)c2cc(-c3ccccc3Cl)oc2C(F)(F)F)ccc1N1CCOCC1,i,-13.4,i,8*,-11.3*,-0.62,84.0*,0.125*
CC(C)Sc1nc(N2CCCC2)c2c(c1C#N)CC(C)(C)OC2,i,-9.4,i,i,-10*,-1.2,118.3*,0.135*
COc1ccc(/C=N/NC(=O)c2cccs2)c2ccccc12,i,-13.7,i,i,-11.4*,3.59,114.7*,0.152*
Cc1noc(C)c1COc1cccc(C(=O)OC(C)C#N)c1 (stereo not drawn),i,-2.0,i,i,i,-0.52,.,.
O=C(Nc1cccc(-c2cn3c(n2)SCC3)c1)c1ccc2c(c1)OCO2,i,-24.2,i,i,-10.6*,-0.01,104.0*,i
COCC1CCN(Cc2nc(COc3ccccc3)no2)C1 (stereo not drawn),i,-11.2,i,i,i,-0.45,.,.
CCOC(=O)c1nc(NCc2ccccc2)c2ccccc2n1,i,-1.6,i,i,i,-0.7,.,.
CC(C)N(Cc1ccccc1)C(=S)NC1CCCCC1,i,-9.8,i,i,-8.86*,-5.42*,111.3*,i
CN(C(=O)C1CCC(=O)N(CCCN2CCCC2=O)C1)C(C1CC1)C1CC1 (stereo not drawn),i,-6.3,i,i,i,-0.01,.,.
SMILES,KCNQ1 pot,hERG protect,KCNK9 block,KCNQ1 block,KCNK3 block,Kir21 inh,KCNK3 inh conf,KCNK3 uninduced
COC(=O)C1CCN(S(=O)(=O)c2ccc(Br)s2)CC1,.,.,.,.,i,.,.,.
COc1ccc(C2(c3ccc(OC)cc3)NC(=O)N(CC(=O)Nc3ccc(OC)c(OC)c3)C2=O)cc1,i,-9.3,i,i,i,-1.05,.,.
CCCn1cnc2c(=S)nc(N)[nH]c21,i,-5.8,i,i,i,-0.02,.,.
COc1cc(-c2cc(C(=O)Nc3ccccc3N3CCOCC3)c3ccccc3n2)cc(OC)c1OC,i,-11.7,i,6*,-9.01*,1.3,102.0*,0.158*
CCOc1ccccc1N1CCN(C(=S)NC(=O)C23CC4CC(CC(C4)C2)C3)CC1,i,-6.2,i,i,i,-0.45,.,.
CCOC(=O)CCSc1nc(C(C)(C)C)cc(C(F)(F)F)c1C#N,i,-13.1,i,6*,-8.86*,0,131.0*,0.127*
COc1ccc(C)cc1NC(=O)c1nn(C)c(C(=O)Nc2cc(C)ccc2OC)c1[N+](=O)[O-],i,-6.8,i,i,-9.01*,0.01,81.3*,i
COc1cc(CN(C(=S)NCC(=O)NC2CC2)C2CCCC2)cc(OC)c1OC,i,-5.8,i,i,i,-1.92,.,.
Oc1ccc(Br)cc1-c1nc2cnccn2c1NC1CCCC1,i,-21.1,i,i,-8.82*,-0.17,131.0*,i
c1ccc(-c2nnc(CN3CCN(c4ccccc4)CC3)o2)cc1,i,-13.1,i,i,i,0.34,.,.
Cc1cc(NC(=O)c2cccs2)n(-c2nc3ccccc3[nH]2)n1,i,-7.2,i,i,i,-0.75,.,.
c1ccc(-c2nc(N3CCCCCC3)nc(-n3ccnc3)n2)cc1,i,-11.2,-6.97*,i,-10*,0.73,121.7*,i
O=C(Nc1ccc2c(c1)N(S(=O)(=O)c1cccs1)CCC2)c1c(F)cccc1F,i,-13.7,i,i,-8.71*,0.95,100.7*,i
COc1cccc(CN2CCN(S(=O)(=O)c3ccc(Cl)s3)CC2)c1,i,-3.8,i,i,-9.22*,0.02,116.3*,0.127*
COc1ccc(C(=O)c2cnc3ccccc3c2-c2ccccc2)cc1,i,-9.3,i,i,-9.24*,0.17,112.0*,i
COc1ccc(/C=C2/Sc3ccc(C(=O)NCCCN4CCOCC4)cc3NC2=O)cc1OC,i,-11.8,i,i,i,-1,.,.
